{"source": "ChEMBL document CHEMBL4433251", "about": "“Discovery of BR102375, a new class of non-TZD PPARγ full agonist for the treatment of type 2 diabetes” (Bioorg Med Chem Lett, 2019)", "key": {"[1]": {"assay": "Half life in rat at 10 mg/kg, po", "assay_type": "ADME, organism-based", "conditions": "in vivo"}, "[2]": {"biological_target": "T1, Peroxisome proliferator-activated receptor gamma (Mus musculus) (UniProt P37238)", "T1 sequence (whole entry)": "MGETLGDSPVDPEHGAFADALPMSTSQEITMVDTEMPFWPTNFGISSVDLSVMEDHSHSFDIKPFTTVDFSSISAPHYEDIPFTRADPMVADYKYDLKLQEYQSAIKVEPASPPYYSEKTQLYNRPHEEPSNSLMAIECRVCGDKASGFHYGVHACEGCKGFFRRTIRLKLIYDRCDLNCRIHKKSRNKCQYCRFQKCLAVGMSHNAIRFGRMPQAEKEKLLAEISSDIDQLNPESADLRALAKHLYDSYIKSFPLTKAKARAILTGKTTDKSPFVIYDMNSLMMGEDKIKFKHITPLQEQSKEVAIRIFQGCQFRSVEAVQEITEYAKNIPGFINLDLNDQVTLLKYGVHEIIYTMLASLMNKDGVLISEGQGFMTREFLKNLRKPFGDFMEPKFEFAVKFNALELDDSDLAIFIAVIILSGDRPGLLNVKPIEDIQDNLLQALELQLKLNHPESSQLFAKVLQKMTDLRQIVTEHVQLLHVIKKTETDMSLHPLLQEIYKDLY", "assay": "Agonist activity at GAL4-tagged mouse PPARgamma LBD expressed in monkey CV1 cells assessed as receptor transactivation incubated for 24 hrs by luciferase reporter gene assay relative to telmisartan", "assay_type": "cell-based"}, "[3]": {"biological_target": "T2, CYP1A2 (Homo sapiens, UniProt P05177)", "T2 sequence (P05177 whole entry)": "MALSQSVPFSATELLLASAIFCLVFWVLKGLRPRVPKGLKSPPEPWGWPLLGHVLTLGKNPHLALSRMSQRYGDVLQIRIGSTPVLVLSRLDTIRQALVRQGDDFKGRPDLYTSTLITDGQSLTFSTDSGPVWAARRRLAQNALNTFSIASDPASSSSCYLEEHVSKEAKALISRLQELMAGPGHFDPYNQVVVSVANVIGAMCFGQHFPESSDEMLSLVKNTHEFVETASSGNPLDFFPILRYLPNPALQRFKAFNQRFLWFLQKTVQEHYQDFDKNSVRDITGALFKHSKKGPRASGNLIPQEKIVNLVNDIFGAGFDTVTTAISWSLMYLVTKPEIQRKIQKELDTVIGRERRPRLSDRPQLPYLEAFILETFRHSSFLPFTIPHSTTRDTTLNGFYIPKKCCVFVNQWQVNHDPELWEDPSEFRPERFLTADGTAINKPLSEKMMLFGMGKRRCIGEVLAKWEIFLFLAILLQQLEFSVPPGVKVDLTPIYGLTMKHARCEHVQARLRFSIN", "assay": "Inhibition of CYP1A2 (unknown origin) assessed as enzyme remaining activity at 10 uM", "assay_type": "ADME", "conditions": "read-out: INH", "method_in_brief": "(§1)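 CYP isoforms 1A2, 2C9, 2C19, 2D6, 3A4: % remaining enzyme activity in presence of 10 uM compound.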"}, "[4]": {"assay": "Stability in rat liver microsomes assessed as parent compound remaining at 30 mins", "assay_type": "ADME, Microsome", "conditions": "read-out: Stability", "method_in_brief": "(§2)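 Compound incubated with liver microsomes (mouse, rat, dog, human) for 30 min; stability expressed as % of parent concentration remaining.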"}, "[5]": {"biological_target": "T1, Peroxisome proliferator-activated receptor gamma (Mus musculus)", "assay": "Agonist activity at PPARgamma in mouse 3T3-L1 cells accessed as increase in insulin stimulated 2-deoxy-D-glucose uptake at 10 uM pre-incubated for 20 mins followed by 2-deoxy-D-glucose addition and measured after 20 to 40 mins by glucose uptake assay", "assay_type": "cell-based"}, "[6]": {"test_system": "Mus musculus", "assay": "Antidiabetic activity in db/db mouse assessed as reduction in random blood glucose level at 75 mg/kg, po administered via gavage twice daily for 2 weeks and measured once a week", "assay_type": "functional, organism-based"}, "[7]": {"assay": "Cmax in rat at 10 mg/kg, po", "assay_type": "ADME, organism-based", "parameters": "dose 10 mg/kg, route oral", "conditions": "in vivo"}, "[8]": {"assay": "AUClast in mouse at 10 mg/kg, po", "assay_type": "ADME, organism-based", "parameters": "dose 10 mg/kg, route oral, time 0 - last", "conditions": "in vivo"}, "[9]": {"biological_target": "CYP2C9 (Homo sapiens, UniProt P11712)", "sequence (P11712 whole entry)": "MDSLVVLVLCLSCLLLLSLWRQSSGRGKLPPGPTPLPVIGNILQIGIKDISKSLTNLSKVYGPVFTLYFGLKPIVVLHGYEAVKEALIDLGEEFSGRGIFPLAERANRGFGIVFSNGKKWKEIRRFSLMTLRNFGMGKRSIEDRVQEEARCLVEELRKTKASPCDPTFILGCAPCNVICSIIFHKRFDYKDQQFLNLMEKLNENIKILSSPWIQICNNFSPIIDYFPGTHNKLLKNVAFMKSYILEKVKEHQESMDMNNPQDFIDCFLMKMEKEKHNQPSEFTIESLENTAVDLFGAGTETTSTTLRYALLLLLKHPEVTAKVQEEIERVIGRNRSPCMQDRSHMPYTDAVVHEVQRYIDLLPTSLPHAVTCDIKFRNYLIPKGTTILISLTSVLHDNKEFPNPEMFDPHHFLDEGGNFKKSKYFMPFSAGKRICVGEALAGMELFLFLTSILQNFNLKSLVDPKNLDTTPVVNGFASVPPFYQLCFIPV", "assay": "Inhibition of CYP2C9 (unknown origin) assessed as enzyme remaining activity at 10 uM", "assay_type": "ADME", "conditions": "read-out: INH", "method_in_brief": "as §1"}, "[10]": {"biological_target": "CYP2C19 (Homo sapiens, UniProt P33261)", "sequence (P33261 whole entry)": "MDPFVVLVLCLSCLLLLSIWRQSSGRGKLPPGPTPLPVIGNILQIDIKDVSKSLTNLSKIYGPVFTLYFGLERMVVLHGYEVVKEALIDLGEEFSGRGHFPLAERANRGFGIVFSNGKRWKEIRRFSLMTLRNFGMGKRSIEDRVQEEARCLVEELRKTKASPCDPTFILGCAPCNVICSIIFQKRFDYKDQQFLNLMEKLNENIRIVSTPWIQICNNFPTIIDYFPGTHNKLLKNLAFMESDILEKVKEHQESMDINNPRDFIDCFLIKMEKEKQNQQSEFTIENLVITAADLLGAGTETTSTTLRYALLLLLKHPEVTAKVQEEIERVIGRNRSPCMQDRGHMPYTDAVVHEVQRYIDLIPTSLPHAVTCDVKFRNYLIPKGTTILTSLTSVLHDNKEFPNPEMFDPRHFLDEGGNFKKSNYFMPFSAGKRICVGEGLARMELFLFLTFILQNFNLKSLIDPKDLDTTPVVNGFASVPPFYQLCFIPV", "assay": "Inhibition of CYP2C19 (unknown origin) assessed as percentage remaining activity at 10 uM", "assay_type": "ADME", "conditions": "read-out: INH", "method_in_brief": "as §1"}, "[11]": {"assay": "Half life in mouse at 10 mg/kg, po", "assay_type": "ADME, organism-based", "conditions": "in vivo"}, "[12]": {"biological_target": "T3, Peroxisome proliferator-activated receptor gamma (Homo sapiens) (UniProt P37231)", "T3 sequence (whole entry)": "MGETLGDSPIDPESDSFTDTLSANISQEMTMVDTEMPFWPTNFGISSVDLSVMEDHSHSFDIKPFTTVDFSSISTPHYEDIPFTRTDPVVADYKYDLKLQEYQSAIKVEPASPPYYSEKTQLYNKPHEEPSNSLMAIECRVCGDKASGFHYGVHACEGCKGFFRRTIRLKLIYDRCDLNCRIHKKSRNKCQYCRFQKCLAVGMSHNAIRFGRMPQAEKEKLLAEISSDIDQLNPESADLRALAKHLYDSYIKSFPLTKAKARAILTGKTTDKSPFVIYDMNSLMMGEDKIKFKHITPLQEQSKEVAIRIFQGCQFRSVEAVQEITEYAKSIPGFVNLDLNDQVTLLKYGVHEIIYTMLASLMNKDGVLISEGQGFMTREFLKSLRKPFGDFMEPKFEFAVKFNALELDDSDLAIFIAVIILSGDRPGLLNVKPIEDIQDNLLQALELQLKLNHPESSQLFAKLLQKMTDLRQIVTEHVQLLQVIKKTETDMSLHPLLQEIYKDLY", "assay": "Agonist activity at PPARgamma (unknown origin) assessed as receptor transactivation after 24 hrs by TK-PPRE-Luc expressing cells based luciferase reporter gene assay relative to pioglitazone", "method_in_brief": "(§3)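 Luciferase reporter gene assay in cells transfected with PPRE and luciferase genes; luciferase induction measured over a range of concentrations to derive EC50 and Amax; Amax expressed as a percentage relative to pioglitazone.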"}, "[13]": {"biological_target": "T4, Peroxisome proliferator-activated receptor gamma (Homo sapiens, UniProt P37231)", "T4 sequence (P37231 whole entry)": "T3 sequence (whole entry)", "assay": "Agonist activity at PPARgamma (unknown origin) assessed as receptor transactivation after 24 hrs by TK-PPRE-Luc expressing cells based luciferase reporter gene assay", "method_in_brief": "as §3"}, "[14]": {"biological_target": "T1, Peroxisome proliferator-activated receptor gamma (Mus musculus)", "assay": "Agonist activity at PPARgamma in mouse 3T3-L1 cells assessed as increase in AP2 RNA expression at 10 uM by qRT-PCR analysis", "assay_type": "cell-based"}, "[15]": {"assay": "Tmax in rat at 10 mg/kg, po", "assay_type": "ADME, organism-based", "conditions": "in vivo"}, "[16]": {"biological_target": "hERG (KCNH2) (Homo sapiens, UniProt Q12809)", "sequence (Q12809 whole entry)": "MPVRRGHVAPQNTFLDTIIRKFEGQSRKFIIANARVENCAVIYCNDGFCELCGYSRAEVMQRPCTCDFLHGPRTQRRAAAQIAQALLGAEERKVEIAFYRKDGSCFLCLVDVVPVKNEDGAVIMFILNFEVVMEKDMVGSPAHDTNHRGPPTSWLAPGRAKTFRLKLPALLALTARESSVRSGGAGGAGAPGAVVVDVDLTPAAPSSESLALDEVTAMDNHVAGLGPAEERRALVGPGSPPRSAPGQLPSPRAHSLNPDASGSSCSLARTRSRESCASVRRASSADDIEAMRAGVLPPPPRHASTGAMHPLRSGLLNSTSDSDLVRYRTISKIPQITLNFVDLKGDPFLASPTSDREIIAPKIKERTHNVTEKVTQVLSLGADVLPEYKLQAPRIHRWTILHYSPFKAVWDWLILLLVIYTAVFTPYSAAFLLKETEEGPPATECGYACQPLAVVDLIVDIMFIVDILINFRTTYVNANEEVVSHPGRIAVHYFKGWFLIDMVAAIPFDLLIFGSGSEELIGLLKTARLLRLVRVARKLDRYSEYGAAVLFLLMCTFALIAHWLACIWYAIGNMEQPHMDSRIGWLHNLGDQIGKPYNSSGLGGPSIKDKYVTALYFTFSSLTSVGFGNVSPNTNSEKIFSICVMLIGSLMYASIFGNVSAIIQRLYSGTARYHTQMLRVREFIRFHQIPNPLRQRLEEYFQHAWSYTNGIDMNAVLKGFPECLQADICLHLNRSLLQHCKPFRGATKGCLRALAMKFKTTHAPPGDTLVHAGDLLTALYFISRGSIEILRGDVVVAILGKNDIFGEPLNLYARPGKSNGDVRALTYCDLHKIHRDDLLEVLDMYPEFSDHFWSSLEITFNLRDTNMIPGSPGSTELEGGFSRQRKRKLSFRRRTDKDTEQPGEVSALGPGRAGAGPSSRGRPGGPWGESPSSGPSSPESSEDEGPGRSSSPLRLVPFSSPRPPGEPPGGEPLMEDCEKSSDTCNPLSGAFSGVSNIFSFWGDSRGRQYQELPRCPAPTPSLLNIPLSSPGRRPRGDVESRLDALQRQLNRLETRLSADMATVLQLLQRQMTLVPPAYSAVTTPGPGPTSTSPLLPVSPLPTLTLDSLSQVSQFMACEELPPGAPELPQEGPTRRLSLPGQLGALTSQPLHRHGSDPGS", "assay": "Inhibition of human ERG at 10 uM", "method_in_brief": "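hERG: % inhibition measured at 10 µM.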"}, "[17]": {"biological_target": "T1, Peroxisome proliferator-activated receptor gamma (Mus musculus)", "assay": "Agonist activity at PPARgamma in mouse 3T3-L1 cells assessed as increase in CD36 RNA expression at 10 uM by qRT-PCR analysis", "assay_type": "cell-based"}, "[18]": {"test_system": "Mus musculus", "assay": "Antidiabetic activity in db/db mouse assessed as reduction in body weight gain at 75 mg/kg, po administered via gavage twice daily for 2 weeks and measured on day 14", "assay_type": "functional, organism-based"}, "[19]": {"assay": "AUClast in rat at 10 mg/kg, po", "assay_type": "ADME, organism-based", "parameters": "dose 10 mg/kg, time 0 - last, route oral", "conditions": "in vivo"}, "[20]": {"test_system": "3T3-L1", "assay": "Induction of preadipocyte differentiation in mouse 3T3L1 cells grown in insulin medium assessed as conversion to matured adipocytes measured after 6 days by oil red O staining based phase contrast microscopy", "assay_type": "functional, cell-based"}, "[21]": {"assay": "Tmax in mouse at 10 mg/kg, po", "assay_type": "ADME, organism-based", "conditions": "in vivo"}, "[22]": {"assay": "Cmax in mouse at 10 mg/kg, po", "assay_type": "ADME, organism-based", "parameters": "dose 10 mg/kg, route oral", "conditions": "in vivo"}, "[23]": {"assay": "Stability in dog liver microsomes assessed as parent compound remaining at 30 mins", "assay_type": "ADME, Canis lupus familiaris, Microsome", "conditions": "read-out: Stability", "method_in_brief": "as §2"}, "[24]": {"assay": "Stability in mouse liver microsomes assessed as parent compound remaining at 30 mins", "assay_type": "ADME, Microsome", "conditions": "read-out: Stability", "method_in_brief": "as §2"}, "[25]": {"biological_target": "CYP2D6 (Homo sapiens, UniProt P10635)", "sequence (P10635 whole entry)": "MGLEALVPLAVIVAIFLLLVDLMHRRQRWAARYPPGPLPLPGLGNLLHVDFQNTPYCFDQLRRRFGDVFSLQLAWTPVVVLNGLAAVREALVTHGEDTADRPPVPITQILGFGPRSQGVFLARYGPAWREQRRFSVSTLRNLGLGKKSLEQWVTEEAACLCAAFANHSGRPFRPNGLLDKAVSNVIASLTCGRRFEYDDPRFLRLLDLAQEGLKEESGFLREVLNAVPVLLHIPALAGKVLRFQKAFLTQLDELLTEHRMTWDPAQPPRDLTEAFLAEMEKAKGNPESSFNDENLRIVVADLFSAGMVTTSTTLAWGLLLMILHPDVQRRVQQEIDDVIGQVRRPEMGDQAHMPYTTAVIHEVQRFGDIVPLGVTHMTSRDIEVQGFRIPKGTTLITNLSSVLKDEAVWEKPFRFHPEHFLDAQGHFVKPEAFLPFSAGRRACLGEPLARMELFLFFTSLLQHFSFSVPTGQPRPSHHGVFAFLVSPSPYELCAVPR", "assay": "Inhibition of CYP2D6 (unknown origin) assessed as percentage remaining activity at 10 uM", "assay_type": "ADME", "conditions": "read-out: INH", "method_in_brief": "as §1"}, "[26]": {"biological_target": "CYP3A4 (Homo sapiens, UniProt P08684)", "sequence (P08684 whole entry)": "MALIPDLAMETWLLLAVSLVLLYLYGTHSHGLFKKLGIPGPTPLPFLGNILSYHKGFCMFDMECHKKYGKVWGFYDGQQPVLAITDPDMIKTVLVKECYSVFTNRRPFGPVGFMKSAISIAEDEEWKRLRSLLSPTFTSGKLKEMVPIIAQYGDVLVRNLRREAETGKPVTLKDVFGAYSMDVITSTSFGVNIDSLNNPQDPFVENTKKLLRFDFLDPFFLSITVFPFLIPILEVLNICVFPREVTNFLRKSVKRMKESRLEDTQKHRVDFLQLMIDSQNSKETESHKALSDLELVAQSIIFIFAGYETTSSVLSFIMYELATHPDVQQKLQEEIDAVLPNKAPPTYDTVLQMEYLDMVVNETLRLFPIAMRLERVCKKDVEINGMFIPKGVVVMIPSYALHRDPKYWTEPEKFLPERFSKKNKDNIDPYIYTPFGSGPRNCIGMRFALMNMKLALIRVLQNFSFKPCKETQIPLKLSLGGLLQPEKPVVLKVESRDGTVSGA", "assay": "Inhibition of CYP3A4 (unknown origin) assessed as percentage remaining activity at 10 uM", "assay_type": "ADME", "conditions": "read-out: INH", "method_in_brief": "as §1"}, "[27]": {"assay": "Stability in human liver microsomes assessed as parent compound remaining at 30 mins", "assay_type": "ADME, Microsome", "conditions": "read-out: Stability", "method_in_brief": "as §2"}, "[28]": {"assay": "Toxicity in db/db mouse assessed as reduction in food intake at 75 mg/kg, po administered via gavage twice daily and measured on day 7", "assay_type": "organism-based", "conditions": "in vivo"}, "[29]": {"test_system": "Mus musculus", "assay": "Antidiabetic activity in db/db mouse assessed as reduction in blood glucose level at 75 mg/kg, po administered twice daily for 2 weeks and measured on day 14 by OGTT method", "assay_type": "functional, organism-based"}}, "note": "The source made the active and inactive calls. The calls are words filed in the database; no cut-off is given here.", "data": [{"smiles": "CCCCc1nc(C)c(Cc2nc(C(C)(C)C)no2)c(=O)n1Cc1ccc(-c2ccccc2-c2noc(=O)[nH]2)cc1", "values": [{"measurement": "half-life", "setting": "[1]", "result": 107, "unit": "min"}, {"measurement": "%max", "setting": "[2]", "result": 331, "unit": "%"}, {"measurement": "activity at 10 µM", "setting": "[3]", "result": 88, "unit": "%"}, {"measurement": "remaining at 0.5 h", "setting": "[4]", "result": 12, "unit": "%"}, {"measurement": "Activity", "setting": "[5]", "result": "Active"}, {"measurement": "Activity", "setting": "[6]", "result": "Active"}, {"measurement": "Cmax", "setting": "[7]", "result": 1320, "unit": "ng/mL"}, {"measurement": "AUC(0-t)", "setting": "[8]", "result": 584, "unit": "ng·h/mL"}, {"measurement": "activity at 10 µM", "setting": "[9]", "result": 57, "unit": "%"}, {"measurement": "activity at 10 µM", "setting": "[10]", "result": 84, "unit": "%"}, {"measurement": "half-life", "setting": "[11]", "result": 70.8, "unit": "min"}, {"measurement": "%max", "setting": "[12]", "result": 98, "unit": "%"}, {"measurement": "EC50", "setting": "[13]", "result": 280, "unit": "nM"}, {"measurement": "Activity", "setting": "[14]", "result": "Active"}, {"measurement": "Tmax", "setting": "[15]", "result": 18, "unit": "min"}, {"measurement": "inhibition at 10 µM", "setting": "[16]", "result": 8.3, "unit": "%"}, {"measurement": "Activity", "setting": "[17]", "result": "Active"}, {"measurement": "Activity", "setting": "[18]", "result": "inactive"}, {"measurement": "AUC(0-t)", "setting": "[19]", "result": 889, "unit": "ng·h/mL"}, {"measurement": "Activity", "setting": "[20]", "result": "Dose-dependent effect"}, {"measurement": "Tmax", "setting": "[21]", "result": 19.8, "unit": "min"}, {"measurement": "Cmax", "setting": "[22]", "result": 949, "unit": "ng/mL"}, {"measurement": "remaining at 0.5 h", "setting": "[23]", "result": 11, "unit": "%"}, {"measurement": "remaining at 0.5 h", "setting": "[24]", "result": 11, "unit": "%"}, {"measurement": "activity at 10 µM", "setting": "[25]", "result": 93, "unit": "%"}, {"measurement": "activity at 10 µM", "setting": "[26]", "result": 64, "unit": "%"}, {"measurement": "remaining at 0.5 h", "setting": "[27]", "result": 17, "unit": "%"}, {"measurement": "Activity", "setting": "[28]", "result": "Toxic"}, {"measurement": "Activity", "setting": "[29]", "result": "Active"}]}]}
